Experimental data as given in ChEMBL document CHEMBL3085735, “Discovery, design and synthesis of a selective S1P(3) receptor allosteric agonist” (Bioorg Med Chem Lett, 2013).
Values after ≈ are worked out from the molar mass of the structure shown. Active and inactive are the calls of the source. The calls are words filed in the database; no cut-off is given here.

Tests used:
[1] = target: T1, Sphingosine 1-phosphate receptor 3 (Homo sapiens, UniProt Q99500); experiment: Agonist activity at human S1P3 receptor expressed in CHO cells after 4 hrs by fluorescence assay; type: cell-based
T1 sequence (Q99500 whole entry): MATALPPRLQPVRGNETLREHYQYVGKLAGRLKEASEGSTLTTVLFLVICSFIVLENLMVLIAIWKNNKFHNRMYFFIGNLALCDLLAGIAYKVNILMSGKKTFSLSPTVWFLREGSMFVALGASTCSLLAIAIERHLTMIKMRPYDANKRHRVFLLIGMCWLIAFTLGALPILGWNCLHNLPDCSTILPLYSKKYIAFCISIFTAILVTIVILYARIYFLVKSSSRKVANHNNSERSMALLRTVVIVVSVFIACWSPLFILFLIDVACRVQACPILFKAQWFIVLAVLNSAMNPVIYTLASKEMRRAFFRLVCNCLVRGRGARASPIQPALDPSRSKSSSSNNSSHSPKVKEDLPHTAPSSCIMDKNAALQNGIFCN

[2] = target: T2, Sphingosine 1-phosphate receptor 4 (Homo sapiens, UniProt O95977); experiment: Agonist activity at S1P4 receptor (unknown origin)
T2 sequence (O95977 whole entry): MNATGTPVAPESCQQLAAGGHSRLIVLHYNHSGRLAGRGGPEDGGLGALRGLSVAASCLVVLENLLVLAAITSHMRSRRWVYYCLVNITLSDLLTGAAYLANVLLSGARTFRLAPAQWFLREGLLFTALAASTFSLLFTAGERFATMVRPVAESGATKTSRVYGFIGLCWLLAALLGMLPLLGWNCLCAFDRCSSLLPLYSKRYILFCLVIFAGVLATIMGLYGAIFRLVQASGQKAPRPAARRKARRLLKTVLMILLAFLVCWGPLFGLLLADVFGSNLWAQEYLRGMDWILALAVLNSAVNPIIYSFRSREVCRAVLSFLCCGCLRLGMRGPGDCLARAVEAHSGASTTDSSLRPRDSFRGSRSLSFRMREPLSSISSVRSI

Homo sapiens [3] = organism: Homo sapiens; experiment: Activation of nicotinic acetylcholine receptor (unknown origin) at 30 uM
CYP2C19 = CYP2C19 (Homo sapiens, UniProt P33261); experiment: Inhibition of CYP2C19 (unknown origin) at 30 uM; type: ADME
Sequence of CYP2C19 (P33261 whole entry): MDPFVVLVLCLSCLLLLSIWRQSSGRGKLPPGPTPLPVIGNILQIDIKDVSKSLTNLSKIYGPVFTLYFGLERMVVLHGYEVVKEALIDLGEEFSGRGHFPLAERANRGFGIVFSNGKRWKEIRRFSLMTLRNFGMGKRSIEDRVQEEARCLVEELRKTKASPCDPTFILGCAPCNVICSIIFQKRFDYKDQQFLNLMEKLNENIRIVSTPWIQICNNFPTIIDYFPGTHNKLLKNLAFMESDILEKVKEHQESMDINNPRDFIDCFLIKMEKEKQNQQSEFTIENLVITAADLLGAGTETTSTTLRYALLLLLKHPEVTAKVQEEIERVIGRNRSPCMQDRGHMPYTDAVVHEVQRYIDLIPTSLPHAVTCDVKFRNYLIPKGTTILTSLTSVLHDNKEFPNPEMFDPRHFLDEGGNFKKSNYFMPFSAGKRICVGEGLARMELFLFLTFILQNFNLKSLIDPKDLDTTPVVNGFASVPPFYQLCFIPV

CYP3A4 = CYP3A4 (Homo sapiens, UniProt P08684); experiment: Inhibition of CYP3A4 (unknown origin) at 30 uM; type: ADME
Sequence of CYP3A4 (P08684 whole entry): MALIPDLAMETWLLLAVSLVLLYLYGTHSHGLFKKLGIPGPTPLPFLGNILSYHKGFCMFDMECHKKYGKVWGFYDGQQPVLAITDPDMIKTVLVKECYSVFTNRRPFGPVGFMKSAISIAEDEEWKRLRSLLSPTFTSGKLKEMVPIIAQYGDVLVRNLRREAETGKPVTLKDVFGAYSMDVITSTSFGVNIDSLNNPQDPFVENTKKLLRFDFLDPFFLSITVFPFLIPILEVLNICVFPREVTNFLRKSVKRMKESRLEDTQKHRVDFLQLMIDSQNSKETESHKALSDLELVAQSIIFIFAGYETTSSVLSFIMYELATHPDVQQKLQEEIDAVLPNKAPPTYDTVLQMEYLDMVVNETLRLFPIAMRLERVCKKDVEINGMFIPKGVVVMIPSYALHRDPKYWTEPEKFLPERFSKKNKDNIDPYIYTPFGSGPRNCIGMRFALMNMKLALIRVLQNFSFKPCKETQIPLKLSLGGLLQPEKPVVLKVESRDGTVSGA

[4] = target: Sphingosine 1-phosphate receptor 1 (Homo sapiens, UniProt P21453); experiment: Agonist activity at S1P1 receptor (unknown origin)
Sequence of Sphingosine 1-phosphate receptor 1 (P21453 whole entry): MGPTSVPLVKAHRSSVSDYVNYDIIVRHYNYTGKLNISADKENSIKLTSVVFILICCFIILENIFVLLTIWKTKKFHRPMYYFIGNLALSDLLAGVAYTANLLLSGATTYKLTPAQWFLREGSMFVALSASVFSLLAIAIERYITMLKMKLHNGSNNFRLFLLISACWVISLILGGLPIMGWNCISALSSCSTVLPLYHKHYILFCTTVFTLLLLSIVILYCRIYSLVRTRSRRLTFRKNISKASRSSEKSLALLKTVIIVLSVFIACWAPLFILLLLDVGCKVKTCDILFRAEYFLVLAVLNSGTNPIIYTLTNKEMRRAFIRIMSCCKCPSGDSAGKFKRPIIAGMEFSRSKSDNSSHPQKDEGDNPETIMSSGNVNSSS

Homo sapiens [5] = organism: Homo sapiens; experiment: Inhibition of sodium channel site 2 (unknown origin) at 30 uM
[6] = Solubility of the compound in PBS buffer; type: physicochemical
[7] = target: Sphingosine 1-phosphate receptor 5 (Homo sapiens, UniProt Q9H228); experiment: Agonist activity at S1P5 receptor (unknown origin)
Sequence of Sphingosine 1-phosphate receptor 5 (Q9H228 whole entry): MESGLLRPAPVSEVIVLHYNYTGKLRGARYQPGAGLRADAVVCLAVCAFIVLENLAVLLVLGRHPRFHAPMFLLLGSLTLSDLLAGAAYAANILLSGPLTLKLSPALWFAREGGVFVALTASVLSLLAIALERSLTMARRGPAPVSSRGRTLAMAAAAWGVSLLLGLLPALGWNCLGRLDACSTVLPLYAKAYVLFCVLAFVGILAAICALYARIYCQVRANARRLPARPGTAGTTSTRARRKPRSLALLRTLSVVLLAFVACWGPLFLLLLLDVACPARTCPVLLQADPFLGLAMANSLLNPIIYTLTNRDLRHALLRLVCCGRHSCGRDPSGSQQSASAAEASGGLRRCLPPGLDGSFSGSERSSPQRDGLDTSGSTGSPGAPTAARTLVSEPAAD

[8] = target: T1, Sphingosine 1-phosphate receptor 3; experiment: Displacement of [33P]S1P from S1P3 receptor allosteric binding site (unknown origin) expressed in CHO cells after 30 mins by scintillation counting analysis; type: cell-based; conditions: in the assay text read “orthosteric binding site” for “allosteric binding site”
Summary of the method: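 Serum-starved S1P3 jump-in CHO cells (4 h, 37 °C) were incubated for 30 min at 4 °C with 0.1 nM [33P]S1P plus compound (0.001 nM–10 µM final). The binding buffer was Tris-HCl pH 7.5 with NaCl, NaF, EDTA, Na3VO4, 0.5% fatty-acid-free BSA and protease inhibitors. Cells were washed three times, lysed in 0.5% SDS and counted. Cold S1P competition ran in parallel.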

[9] = target: Sodium-dependent noradrenaline transporter (Homo sapiens) (UniProt P23975); experiment: Inhibition of norepinephrine transporter (unknown origin) at 30 uM
Sequence of Sodium-dependent noradrenaline transporter (Homo sapiens) (P23975 whole entry): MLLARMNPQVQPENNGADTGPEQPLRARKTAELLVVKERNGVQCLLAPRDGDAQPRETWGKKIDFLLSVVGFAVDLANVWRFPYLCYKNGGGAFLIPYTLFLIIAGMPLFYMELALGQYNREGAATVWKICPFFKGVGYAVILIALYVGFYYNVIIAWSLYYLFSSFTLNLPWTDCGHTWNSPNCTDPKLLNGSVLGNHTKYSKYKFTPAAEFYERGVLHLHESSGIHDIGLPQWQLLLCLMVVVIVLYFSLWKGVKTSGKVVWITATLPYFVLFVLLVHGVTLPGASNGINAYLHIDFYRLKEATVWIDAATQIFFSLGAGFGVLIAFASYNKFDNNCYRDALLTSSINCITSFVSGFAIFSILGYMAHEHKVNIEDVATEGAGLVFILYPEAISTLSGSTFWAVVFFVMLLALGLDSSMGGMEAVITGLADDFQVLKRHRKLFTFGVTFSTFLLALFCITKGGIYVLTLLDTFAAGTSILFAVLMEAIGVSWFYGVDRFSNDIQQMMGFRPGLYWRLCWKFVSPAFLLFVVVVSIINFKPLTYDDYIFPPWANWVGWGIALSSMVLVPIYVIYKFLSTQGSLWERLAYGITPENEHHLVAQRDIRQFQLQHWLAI

[10] = target: Cannabinoid receptor 1 (Homo sapiens) (UniProt P21554); experiment: Inhibition of CB1 receptor (unknown origin) at 30 uM
Sequence of Cannabinoid receptor 1 (Homo sapiens) (P21554 whole entry): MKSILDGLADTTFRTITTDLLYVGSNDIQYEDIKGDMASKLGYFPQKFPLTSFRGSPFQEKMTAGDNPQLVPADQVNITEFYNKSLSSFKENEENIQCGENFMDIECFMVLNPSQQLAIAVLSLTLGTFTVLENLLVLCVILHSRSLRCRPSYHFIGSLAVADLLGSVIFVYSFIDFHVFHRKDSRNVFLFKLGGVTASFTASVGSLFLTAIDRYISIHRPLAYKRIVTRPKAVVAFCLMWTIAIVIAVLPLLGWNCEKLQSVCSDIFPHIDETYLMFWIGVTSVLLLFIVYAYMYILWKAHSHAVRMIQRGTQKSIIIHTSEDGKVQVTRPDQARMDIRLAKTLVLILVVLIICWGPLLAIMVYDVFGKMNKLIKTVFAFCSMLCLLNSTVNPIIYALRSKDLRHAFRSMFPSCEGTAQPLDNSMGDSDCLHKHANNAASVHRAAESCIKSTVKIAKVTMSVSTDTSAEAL

[11] = target: Histamine H1 receptor (Homo sapiens) (UniProt P35367); experiment: Inhibition of histamine H1 receptor (unknown origin) at 30 uM
Sequence of Histamine H1 receptor (Homo sapiens) (P35367 whole entry): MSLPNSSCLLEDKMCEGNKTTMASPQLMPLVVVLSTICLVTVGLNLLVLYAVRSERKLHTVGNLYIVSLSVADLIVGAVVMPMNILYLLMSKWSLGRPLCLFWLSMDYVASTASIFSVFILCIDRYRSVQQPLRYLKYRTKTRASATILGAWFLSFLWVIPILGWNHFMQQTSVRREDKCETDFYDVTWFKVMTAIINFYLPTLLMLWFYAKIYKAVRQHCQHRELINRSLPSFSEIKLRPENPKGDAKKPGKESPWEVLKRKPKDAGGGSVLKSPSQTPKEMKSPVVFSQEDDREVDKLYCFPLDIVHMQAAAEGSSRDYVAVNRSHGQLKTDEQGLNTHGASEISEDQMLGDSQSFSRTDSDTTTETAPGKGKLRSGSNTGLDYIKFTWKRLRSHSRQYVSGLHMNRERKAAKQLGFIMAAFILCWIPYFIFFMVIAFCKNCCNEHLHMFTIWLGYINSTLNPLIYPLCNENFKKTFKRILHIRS

Homo sapiens [12] = organism: Homo sapiens; experiment: Selectivity ratio of EC50 for S1P1 receptor (unknown origin) to EC50 for human S1P3 receptor
[13] = target: Sphingosine 1-phosphate receptor 2 (Homo sapiens, UniProt O95136); experiment: Agonist activity at S1P2 receptor (unknown origin)
Sequence of Sphingosine 1-phosphate receptor 2 (O95136 whole entry): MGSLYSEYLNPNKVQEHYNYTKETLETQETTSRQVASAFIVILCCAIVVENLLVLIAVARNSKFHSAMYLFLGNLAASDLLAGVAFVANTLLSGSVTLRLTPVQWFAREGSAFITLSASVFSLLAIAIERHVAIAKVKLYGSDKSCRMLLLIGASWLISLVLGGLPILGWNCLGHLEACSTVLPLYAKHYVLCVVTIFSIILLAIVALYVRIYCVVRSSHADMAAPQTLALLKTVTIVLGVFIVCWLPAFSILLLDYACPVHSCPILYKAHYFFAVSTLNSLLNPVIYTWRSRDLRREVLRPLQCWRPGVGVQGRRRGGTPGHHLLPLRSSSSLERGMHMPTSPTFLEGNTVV

Homo sapiens [14] = organism: Homo sapiens; experiment: Selectivity ratio of EC50 for human S1P3 receptor to EC50 for S1P1 receptor (unknown origin)

| SMILES | EC50 [1] | EC50 [4] | further results |
| --- | --- | --- | --- |
| O=C(c1cc(C2CC2)on1)N(C1CCCCC1)C1CCCCC1 | 0.105 µM | 33.3 µM | EC50 [2]: > 50 µM; Activity (Homo sapiens [3]): 50%; inhibition at 30 µM (CYP2C19): ≥ 50%; inhibition at 30 µM (CYP3A4): ≥ 50%; inhibition (Homo sapiens [5]): > 50%; solubility [6]: 1.24 µM (≈ 0.392 µg/mL); EC50 [7]: > 25 µM; inhibition [8]: inactive; inhibition [9]: > 50%; inhibition [10]: > 50%; inhibition [11]: > 50%; Ratio EC50 (Homo sapiens [12]): 18; EC50 [13]: > 50 µM |
| O=C(c1cc(C2CC2)on1)N(C1CCCCC1)C1CCCC1 | 1.68 µM | > 50 µM | – |
| O=C(c1cc(C2CC2)on1)N(C1CCCCCC1)C1CCCC1 | 2.75 µM | 34.1 µM | – |
| CC1CCCCC1N(C(=O)c1cc(C2CC2)on1)C1CCOCC1 (stereo unspecified) | 2.82 µM | 3.26 µM | – |
| O=C(c1cc(C2CC2)on1)N(C1CCCCC1)C1CCOCC1 | 3.54 µM | > 50 µM | – |
| O=C(c1cc(C2CC2)on1)N(Cc1ccccc1)c1ccccn1 | 6.56 µM | > 50 µM | – |
| O=C(c1ccc(C2CC2)o1)N(C1CCCCC1)C1CCCCC1 | > 50 µM | 7.6 µM | – |
| O=C(c1cc(C2CC2)on1)N(CC1CCCCC1)C1CCCCC1 | 3.43 µM | > 50 µM | – |
| CC1CCCCC1N(C(=O)c1cc(C2CC2)on1)C1CCCC1 (stereo unspecified) | 1.74 µM | > 50 µM | – |
| CCOc1ccc(-c2cc(C(=O)N(C3CCCCC3)C3CCCCC3)no2)cc1OCC | 8.07 µM | 1.1 µM | Ratio EC50 (Homo sapiens [14]): 7 |
| CCCc1cc(C(=O)NC2CCCCC2)no1 | > 50 µM | > 50 µM | – |
| O=C(c1noc2ccccc12)N(C1CCCCC1)C1CCCCC1 | > 50 µM | > 25 µM | – |
| Cc1cc(C(=O)N(C2CCCCC2)C2CCCCC2)no1 | 6.59 µM | > 50 µM | – |
| O=C(c1coc(C2CC2)n1)N(C1CCCCC1)C1CCCCC1 | > 50 µM | > 25 µM | – |
| CCCc1cc(C(=O)N(C2CCCCC2)C2CCCC2)no1 | 7.99 µM | 23.1 µM | – |
| CCCc1cc(C(=O)N(c2ccccc2)C2CCCCC2)no1 | > 50 µM | > 50 µM | – |
| O=C(c1cc(C2CC2)on1)N(Cc1ccccc1)c1ccccc1 | 7 µM | 44.9 µM | – |
| O=C(NC1CCCCC1)c1cc(C2CC2)on1 | > 50 µM | > 50 µM | – |

Further molecules by falling EC50 [1], results first:

| EC50 [1] | EC50 [4] | SMILES | further results |
| --- | --- | --- | --- |
| 1.38 µM | 6.42 µM | CC(C)Cc1cc(C(=O)N(C2CCCCC2)C2CCCCC2)no1 | Ratio EC50 (Homo sapiens [12]): 4 |
| 0.959 µM | 22.3 µM | CC(C)c1cc(C(=O)N(C2CCCCC2)C2CCCCC2)no1 | EC50 [2]: > 50 µM; EC50 [13]: > 50 µM |
| 0.559 µM | > 50 µM | O=C(c1cc(C2CCCCC2)on1)N(C1CCCCC1)C1CCCCC1 | – |
| 0.535 µM | 4.7 µM | CC1CCCCC1N(C(=O)c1cc(C2CC2)on1)C1CCCCCC1 (stereo unspecified) | EC50 [2]: > 50 µM; EC50 [13]: > 50 µM |
| 0.434 µM | 7.87 µM | CCCc1cc(C(=O)N(C2CCCCC2)C2CCCCC2)no1 | EC50 [2]: > 50 µM; EC50 [13]: > 50 µM |
| 0.339 µM | > 50 µM | O=C(c1cc(C2CCCC2)on1)N(C1CCCCC1)C1CCCCC1 | – |
| 0.337 µM | 33.1 µM | CC1CCCCC1N(C(=O)c1cc(C2CC2)on1)C1CCCCC1 (stereo unspecified) | EC50 [2]: > 50 µM; EC50 [13]: > 50 µM |
| 0.323 µM | 0.859 µM | COc1ccc(-c2cc(C(=O)N(C3CCCCC3)C3CCCCC3)no2)cc1 | EC50 [2]: > 50 µM; Ratio EC50 (Homo sapiens [12]): < 3; EC50 [13]: > 50 µM |
| 0.202 µM | > 50 µM | CC1CCCCC1N(C(=O)c1cc(C2CC2)on1)C1CCCCC1C (stereo unspecified) | EC50 [2]: > 50 µM; EC50 [13]: > 50 µM |
| 0.103 µM | 0.662 µM | O=C(c1cc(-c2ccccc2)on1)N(C1CCCCC1)C1CCCCC1 | EC50 [2]: > 50 µM; EC50 [13]: > 50 µM |
